Experiments:
[1] = "under the same conditions"; cited from earlier work
[2] = Fe; format: binding; details: until molar ratio Fe (II) to peptide 1 of 1:1; peptide 1 10.0 μM; TBS pH 7.4
[3] = Transmission electron microscopy, aggregation and disaggregation; format: physicochemical
Method in brief: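 Droplets of the peptide, the test compound, or the test compound bound to NK1R at 1:1 molar ratio were placed on carbon-coated holey grids. The NK1R sample alone was negatively stained with sodium phosphotungstate and dried at room temperature for 12 h before TEM imaging.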

[4] = Relaxivity r1, 0.5 T MR system; format: physicochemical; details: TBS pH 7.4, 50.0 mM Tris, 50.0 mM NaCl, 37 °C, 1-100 μM, inversion recovery, slope of 1/T1 versus concentration
[5] = biological target: probe 1 (terpyridine-Fe (II) complex of the Gd (III)-DOTA peptide 1, a modified substance P); experiment: T1 relaxation rate
[6] = biological target: probe 1 (terpyridine-Fe (II) complex of the Gd (III)-DOTA peptide 1, a modified substance P); experiment: other fluorescence titration
[7] = biological target: probe 1 (terpyridine-Fe (II) complex of the Gd (III)-DOTA peptide 1, a modified substance P); experiment: fluorescence polarisation

Molecule: O=C([O-])CN(CCN(CC(=O)[O-])CC(=O)O)CCN(CC(=O)[O-])CC(=O)O.[Gd+3] [Gd-(DTPA)]
- relaxivity r1, clinical contrast agents [1]: 4.6 mM⁻¹ s⁻¹

Molecule: CC(O)CN1CCN(CC(=O)[O-])CCN(CC(=O)[O-])CCN(CC(=O)[O-])CC1.[Gd+3] (stereo not shown) [Gd-(HP-DO3A)]
- relaxivity r1, clinical contrast agents [1]: 4.3 mM⁻¹ s⁻¹

Molecule: MLGFFQQPKPRKKKKKK(Tpy)K(Tpy)KK(Dye)DOTA [peptide 1]
- fluorescence at 610 nm upon addition of Fe (II) ions [2]: decreased
- length (TEM) ([3]; nanofibers, peptide 1 alone, 10.0 μM in TBS pH 7.4): several hundred nm
- diameter (TEM) ([3]; threadlike network of nanofibers, peptide 1 alone, 10.0 μM in TBS pH 7.4): approximately 3.5 nm
- relaxivity r1 [4]: 11.8 mM⁻¹ s⁻¹

Molecule: neurokinin-1 receptor (NK1R), recombinant
- stoichiometry N [5]: 1 probe 1:NK1R
- fold increase of the fluorescence intensity of probe 1 at 610 nm [6]: 3 fold
- Kd [7]: 2300 nM

B1: NK1R: recombinant NK1R (TACR1) expressed in Rosetta (DE3), purified using nickel affinity chromatography (protein)
chain: MDNVLPVDSDLSPNISTNTSEPNQFVQPAWQIVLWAAAYTVIVVTSVVGNVVVMWIILAHKRMRTVTNYFLVNLAFAEASMAAFNTVVNFTYAVHNEWYYGLFYCKFHNFFPIAAVFASIYSMTAVAFDRYMAIIHPLQPRLSATATKVVICVIWVLALLLAFPQGYYSTTETMPSRVVCMIEWPEHPNKIYEKVYHICVTVLIYFLPLLVIGYAYTVVGITLWASEIPGDSSDRYHEQVSAKRKVVKMMIVVVCTFAICWLPFHIFFLLPYINPDLYLKKFIQQVYLAIMWLAMSSTMYNPIIYCCLNDRFRLGFKHAFRCCPFISAGDYEGLEMKSTRYLQTQGSVYKVSRLETTISTVVGAHEEEPEDGPKATPSSLDLTSNCSSRSDSKTMTESFSFSSNVLS
- diameter (TEM) ([3]; NK1R multimers, 1.0 μM, stained with sodium phosphotungstate 2.0 wt%, TBS pH 7.4): approximately 3.8 nm

Reference: PMC4180826 (Scientific Reports, 2014)
